Only some compounds are listed: those with a hit (about 2.3% of all), similar ones and a draw of the others.
TRPC4 PAM: allosteric potentiators of mouse TRPC4 channel | actives 0.42% (n = 310,000) | AID 2227 | B-score at 10 µM | HEK293 TRPC4beta/mu-opioid, DAMGO EC20, Fluo-4 Ca2+ flux; stronger effect = higher value | Q9QUQ5;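 active means B-score of calcium response area above 5 SD of library B-scores, with initial fluorescence ratio within 5 SD of library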;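 further: B-score of integrated fluorescence ratio over time as area under calcium response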
TRPC4 agonist: TRPC4 (mouse) channel activation; AID 2237; HEK293 TRPC4beta/mu-opioid, Fluo4 calcium fluorescence; stronger effect = higher value; Q9QUQ5; B-score at 10 µM; actives 0.49% (n = 310,000);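 active means B-score above 5 SD of library B-scores, and initial fluorescence ratio not above library mean plus 5 SD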;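 further: positive B-score marks a calcium rise read as TRPC4 activation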
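Material: HEK293 stable line with TRPC4beta plus mu-opioid receptor; technique: Fluo4 calcium-sensitive dye fluorescence, kinetic, 1 Hz baseline; timing: Fluo4 dye loading 45 min at room temperature, 110 s recording; controls: assay buffer as low control, maximal DAMGO as high control; read-out: integrated baseline-normalised fluorescence ratio, converted to per-well B score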
TRPC6 inhibitor: mouse TRPC6 channel inhibition | HEK293-TRPC6, membrane potential dye, ACh-evoked depolarization; stronger effect = lower value | B-score at 10 µM | actives 1.1% (n = 310,000);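 active means B-score under library mean minus 3 SD, initial fluorescence not abnormally high, positive integrated signal ratio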;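 further: B-score derived from integrated fluorescence ratio over the kinetic read; more negative B-score means stronger inhibition of depolarization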
Target sequence (Q61143 whole entry, looked up): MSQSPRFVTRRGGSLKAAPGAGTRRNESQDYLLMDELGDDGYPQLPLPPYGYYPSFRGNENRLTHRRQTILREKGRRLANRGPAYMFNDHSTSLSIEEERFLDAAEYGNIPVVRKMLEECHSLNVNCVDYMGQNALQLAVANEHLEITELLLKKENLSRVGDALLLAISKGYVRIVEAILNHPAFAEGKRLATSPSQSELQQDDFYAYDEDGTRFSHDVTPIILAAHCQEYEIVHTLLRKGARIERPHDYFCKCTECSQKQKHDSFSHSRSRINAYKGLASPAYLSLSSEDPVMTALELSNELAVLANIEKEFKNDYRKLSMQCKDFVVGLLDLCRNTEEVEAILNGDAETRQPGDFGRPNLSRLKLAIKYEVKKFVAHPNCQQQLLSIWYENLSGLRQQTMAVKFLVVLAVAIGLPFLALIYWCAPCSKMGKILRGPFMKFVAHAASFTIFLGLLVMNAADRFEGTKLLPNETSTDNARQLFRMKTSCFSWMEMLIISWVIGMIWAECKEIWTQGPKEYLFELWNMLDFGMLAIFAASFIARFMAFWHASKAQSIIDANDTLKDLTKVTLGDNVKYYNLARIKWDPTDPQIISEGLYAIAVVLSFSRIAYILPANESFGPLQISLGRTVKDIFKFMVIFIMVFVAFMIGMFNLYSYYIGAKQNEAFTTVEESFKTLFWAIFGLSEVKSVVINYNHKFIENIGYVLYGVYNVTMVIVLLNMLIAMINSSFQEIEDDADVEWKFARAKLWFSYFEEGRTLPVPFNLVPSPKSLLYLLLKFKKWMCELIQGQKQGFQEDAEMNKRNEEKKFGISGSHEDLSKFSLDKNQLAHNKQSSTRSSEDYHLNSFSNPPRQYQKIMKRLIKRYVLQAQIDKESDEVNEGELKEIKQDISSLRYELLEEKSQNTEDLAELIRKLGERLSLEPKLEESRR
TRPC4 block: TRPC4 (mouse) channel inhibition | actives 0.39% (n = 300,000) | Q9QUQ5 | B-score at 10 µM | HEK293 TRPC4beta/mu-opioid, DAMGO-evoked Fluo4 calcium flux; stronger effect = lower value | AID 2247;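 active means B-score over 3 SD under the library average, no early fluorescence shift, positive overall ratio signal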
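Signal: kinetic Fluo4 fluorescence imaging of calcium influx. Material: stable TRPC4beta/mu-opioid receptor HEK293 cells. Probe or stimulus: DAMGO in two steps, submaximal then maximal.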
TRPC6 act: activators of mouse TRPC6 channel; Q61143; HEK293-TRPC6 membrane potential dye fluorescence; stronger effect = higher value; B-score at 10 µM; actives 0.13% (n = 310,000); AID 2550;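 active means B-score of the integrated fluorescence ratio above library mean plus 3 SD, and starting fluorescence ratio within library mean plus 5 SD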;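 further: higher score means more depolarization so channel activation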
TRPC4 sel inh 2: second selectivity test of TRPC6 inhibitors: effect on mouse TRPC4; inhibition, % at 10 µM; actives 42% (n = 920); shares compounds with TRPC6 inhibitor; HEK293 TRPC4/MOR, membrane potential dye fluorescence; channel activated by saturating DAMGO dose;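 active means compounds whose fluorescence signal differed from control wells by over 3 SD, either direction, in both duplicate plates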
TRPC4 spec: selectivity of TRPC6 inhibitors: effect on mouse TRPC4 | shares compounds with TRPC6 inhibitor | HEK293 TRPC4/mu-opioid, membrane potential fluorescence | activity change, negative = inhibition, % at 10 µM | actives 61% (n = 920) | AID 2777;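 active means rise or fall in signal beyond 3 SD of buffer-only wells in both replicate plates, either sign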;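 further: integrated kinetic ratio of fluorescence range over baseline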
HEK293 MPD ctr 2-1: second counter-screen for TRPC6 inhibitors: parental HEK293 cells | shares compounds with TRPC6 inhibitor | parental HEK293 membrane potential dye fluorescence; maximal acetylcholine challenge after compound addition | signal change vs control, % at 10 µM | actives 31% (n = 920) | AID 2779;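 active means membrane potential signal moving either way by over 3 SD of the maximum-effect control, in both duplicate plates, meaning non-specific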
HEK293 MPD ctr-1: checks TRPC6 inhibitor effects in parental HEK293 cells; shares compounds with TRPC6 inhibitor; parental HEK293 membrane potential dye fluorescence; membrane potential signal change, % at 10 µM; actives 60% (n = 920); AID 2780;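 active means membrane potential signal shifting up or down by more than 3 SD of buffer-only wells, on both duplicate plates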
HEK293 MPD ctr-2: parental HEK293 nonspecific activity of TRPC6 modulators | membrane potential signal change, % at 10 µM | actives 51% (n = 2,400) | shares compounds with TRPC6 inhibitor | AID 488924 | membrane potential dye fluorescence;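 active means membrane potential signal moves up or down beyond 5 SD from buffer-only wells, on both duplicate plates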
HEK293 MPD ctr 2-2: second check of TRPC6 modulator effects in parental HEK293 cells; membrane potential dye fluorescence; after compound, maximal acetylcholine stimulation; inhibition, % at 10 µM; shares compounds with TRPC6 inhibitor; actives 14% (n = 2,400);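 active means membrane potential signal drops by more than 5 SD from the mean control signal, in both duplicate plates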;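 further: plate controls were acetylcholine ECmax control wells for no effect and buffer only wells for full effect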
TRPC4/MOR mod: mouse TRPC4 off-target activity of TRPC6 modulators; shares compounds with TRPC6 inhibitor; HEK293 TRPC4/mu-opioid, membrane potential fluorescence; percent change from control (negative = decrease, positive = increase), % at 10 µM; actives 69% (n = 2,400); AID 488927;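 active means membrane potential signal moved up or down beyond 5 SD of buffer control wells, in both duplicate plates, actives on both sides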;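 further: plate controls were assay buffer wells for no effect and DAMGO maximal-effect wells for full effect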
TRPC4 ctr inh 2: second selectivity test of TRPC6 modulators against mouse TRPC4; HEK293 TRPC4/mu-opioid, membrane potential dye fluorescence; stimulated with maximal-effect DAMGO; inhibition, % at 10 µM; actives 55% (n = 2,400); shares compounds with TRPC6 inhibitor; AID 488928;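 active means drop in membrane potential signal beyond 5 SD of the control wells in both duplicate plates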;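 further: TRPC4 counter screen for TRPC6 hits run under conditions tuned for TRPC6 not TRPC4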
TRPC6 inh conf: confirmation of mouse TRPC6 inhibitors; shares compounds with TRPC6 inhibitor; HEK293-TRPC6, membrane potential dye, ACh-evoked depolarization; inhibition, % at 10 µM; actives 43% (n = 3,300); AID 488960;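 active means fluorescence ratio falls more than 5 SD below the full-stimulation control mean, in both duplicate runs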;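 further: integrated fluorescence ratio of peak minus minimum over baseline after agonist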
TRPC6 act confirm: mouse TRPC6 activator confirmation | shares compounds with TRPC6 inhibitor | HEK293-TRPC6 membrane potential dye fluorescence, FDSS | activation, % at 10 µM | actives 11% (n = 2,800) | AID 488961;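 active means ratio signal rise beyond 5 SD above unstimulated control wells' mean, seen in both duplicate runs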;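 further: plate controls were buffer EC0 wells for no effect and acetylcholine ECmax response for full effect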
Starred values were filed as active, the others as inactive; i = inactive; · = no result given.

SMILES | TRPC4 PAM | TRPC4 agonist | TRPC6 inhibitor | TRPC4 block | TRPC6 act | TRPC6 inh conf | TRPC6 act confirm | others
Cc1cc(NC(=O)CSc2nnc(-c3ccc([N+](=O)[O-])cc3)o2)no1 | i | i | i | i | i | · | ·
CN(C)CCOC(=O)C1(c2ccccc2)CCCC1 | i | i | -9.57* | i | i | i | · | TRPC4 sel inh 2=i;TRPC4 spec=2.4%*;HEK293 MPD ctr 2-1=19.0%*;HEK293 MPD ctr-1=5.8%*
CCN1CCN(c2cc(C)c3cc(NC(=O)c4cccs4)ccc3n2)CC1 | i | i | -5.33* | i | i | i | i | HEK293 MPD ctr-2=i;HEK293 MPD ctr 2-2=i;TRPC4/MOR mod=i;TRPC4 ctr inh 2=i
Cc1cc(=O)n(Cc2ccccc2)c2ccccc12 | i | i | i | i | i | · | ·
Cn1nc(C(C)(C)C)cc1C(=O)Nc1nc2c(s1)C(=O)CC(C)(C)C2 | i | i | -5.03* | i | i | i | · | HEK293 MPD ctr-2=i;HEK293 MPD ctr 2-2=i;TRPC4/MOR mod=i;TRPC4 ctr inh 2=i
CN(C)CCCN(C(=O)c1ccco1)c1nc2c(F)cccc2s1 | i | i | -9.79* | i | i | 107.4%* | i | TRPC4 sel inh 2=18.0%*;TRPC4 spec=-31.9%*;HEK293 MPD ctr 2-1=25.5%*;HEK293 MPD ctr-1=-299.5%*
C=CCNC(=O)c1scc2c1CCCC2 | i | i | i | i | i | · | ·
Cc1cc(N2CCOCC2)ccc1/C=C\[N+](=O)[O-] | i | i | i | i | 15* | i | 79.0%* | HEK293 MPD ctr-2=260.5%*;HEK293 MPD ctr 2-2=i;TRPC4/MOR mod=32.5%*;TRPC4 ctr inh 2=i
COc1ccccc1OCC(=O)N(Cc1nnc(-c2ccccc2Cl)o1)C1CC1 | i | i | i | i | i | · | ·
O=C(NCC(c1ccco1)N1CCCC1)c1ccccc1Sc1ccc(C(F)(F)F)cc1[N+](=O)[O-] (stereo not drawn) | i | i | -6.62* | i | i | i | i | TRPC4 sel inh 2=i;TRPC4 spec=3.1%*;HEK293 MPD ctr 2-1=245.0%*;HEK293 MPD ctr-1=i
CN(C)C(=O)C(CCN1CCC(O)(c2ccc(Cl)cc2)CC1)(c1ccccc1)c1ccccc1 | i | 50* | -5.44* | i | i | 61.0%* | · | HEK293 MPD ctr-2=115.0%*;HEK293 MPD ctr 2-2=i;TRPC4/MOR mod=78.5%*;TRPC4 ctr inh 2=112.5%*
CCn1c2ccccc2c2cc(/C=N/NC(=O)c3ccc(O)cc3)ccc21 | i | i | i | i | i | · | ·
CCC(=O)c1ccc2c(c1)N(CCCN(C)C)c1ccccc1S2 | i | i | -6.09* | i | i | 70.0%* | i | HEK293 MPD ctr-2=-232.5%*;HEK293 MPD ctr 2-2=72.5%*;TRPC4/MOR mod=-38.0%*;TRPC4 ctr inh 2=81.0%*
Nc1nonc1-n1nnc(C(=O)N/N=C/c2ccncc2)c1-c1ccccc1 | i | i | i | i | i | · | ·
Brc1ccccc1/C=N/Nc1ccc2ccccc2n1 | i | i | -6.2* | i | i | i | i | HEK293 MPD ctr-2=i;HEK293 MPD ctr 2-2=i;TRPC4/MOR mod=i;TRPC4 ctr inh 2=56.5%*
O=C(Nc1cc(F)ccc1F)N1CCN(c2ccnc3cc(Cl)ccc23)CC1 | i | i | i | i | i | · | ·
Cc1ccc([N+](=O)[O-])c(OCCN2CCCCCC2)c1 | i | i | i | i | i | · | ·
CSc1ccc(Cl)c(C(=O)Nc2ccc(C)cn2)c1 | i | i | i | i | i | · | ·
CCN(CC)c1ccc(CN2CCC(C(=O)NCc3ccc(C)cc3)CC2)cc1 | i | i | -5.09* | i | i | 57.5%* | i | HEK293 MPD ctr-2=i;HEK293 MPD ctr 2-2=i;TRPC4/MOR mod=i;TRPC4 ctr inh 2=77.0%*
Cc1coc2cc3oc(=O)c(CCC(=O)NCCN4CCOCC4)c(C)c3cc12 | i | i | i | i | i | · | ·
Cc1cc(NC(=O)CSc2nnc(C)o2)no1 | i | i | i | i | i | · | ·
COc1ccccc1N1CCN(c2cc(N3CCCC3)nc(C)n2)CC1 | i | i | i | i | i | · | ·
COc1cccc(CNC23CC4CC(CC(C4)C2)C3)c1OCc1ccccc1 | i | i | -7.85* | i | 15.3* | 77.5%* | 241.0%* | HEK293 MPD ctr-2=752.5%*;HEK293 MPD ctr 2-2=i;TRPC4/MOR mod=147.0%*;TRPC4 ctr inh 2=80.0%*
COC(=O)Cc1cc(=O)oc2cc(OC)ccc12 | i | i | i | i | i | · | ·
CC1=NN(c2ccccc2)C(=O)/C1=C/c1cn(C)c2ccccc12 | i | i | -5.39* | i | i | i | i | HEK293 MPD ctr-2=i;HEK293 MPD ctr 2-2=i;TRPC4/MOR mod=-11.5%*;TRPC4 ctr inh 2=40.5%*
CCCc1ccc(OC(=O)c2ccc(O)cc2Cl)cc1 | i | i | i | i | i | · | ·
CCN1CCN(c2c(C=O)c(Cl)nc3ccc(OC)cc23)CC1 | i | 78* | -7.55* | i | i | 57.5%* | i | HEK293 MPD ctr-2=-276.0%*;HEK293 MPD ctr 2-2=72.0%*;TRPC4/MOR mod=i;TRPC4 ctr inh 2=54.0%*
CCCCNCCCOc1ccc(C)cc1Br | i | i | i | i | i | · | ·
Nc1cc(N2CCCCC2)c(Cl)cc1[N+](=O)[O-] | i | i | i | i | i | · | ·
